According to publication PMC3949125 (Proteins, 2013):

Key:
[1] = molecular target: human BCL2 (residues 1–218) (Homo sapiens, UniProt P10415); test: Isothermal titration calorimetry of BECN1 BH3D-derived peptides binding to BCL2; conditions: ITC, 25°C, pH 7.5
Method in brief: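 Soluble human BCL2 (1–218, C-terminal transmembrane helix removed) and synthetic BH3D-derived peptides (HPLC-purified >95%, mass confirmed by electrospray MS) were co-dialysed against 50 mM HEPES pH 7.5, 150 mM NaCl, 2 mM β-mercaptoethanol. BCL2 sat in the cell and peptide was titrated in at 25°C over 25 injections. Kd came from fitting an independent binding model.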

[2] = molecular target: Soluble human BCL2 (residues 1-218), lacking the C-terminal transmembrane helix (human, UniProt P10415 1-218); test: ITC
Chain of Soluble human BCL2 (residues 1-218), lacking the C-terminal transmembrane helix (P10415 1-218): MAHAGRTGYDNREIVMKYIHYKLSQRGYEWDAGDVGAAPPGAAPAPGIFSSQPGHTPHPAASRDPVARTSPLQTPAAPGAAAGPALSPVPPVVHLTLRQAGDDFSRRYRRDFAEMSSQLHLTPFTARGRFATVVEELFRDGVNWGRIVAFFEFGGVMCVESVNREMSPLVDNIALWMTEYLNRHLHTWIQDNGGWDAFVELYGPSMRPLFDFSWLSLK

Chain of human BCL2 (residues 1–218) (P10415 1-218): as above

In the case of “F123A: BECN1 BH3D-derived peptide with Ala substitution of F123 (DGGTMENLSRRLKVTGDLADIMSGQT) [Mutant F123A]”, the “Binding to BCL2 (in words)” value [1] is reported as “abolished”.

For “G120E+D121A: BECN1 BH3D-derived peptide with double G120E+D121A substitution (DS) (DGGTMENLSRRLKVTEALFDIMSGQT)”, the “Binding to BCL2 (in words)” value [1] was “abolished” and the “Binding to BCL2 (in words)” value ([1]; listed as DS BH3D) was “does not bind”.

In the case of “L112A: BECN1 BH3D-derived peptide with Ala substitution of L112 (DGGTMENASRRLKVTGDLFDIMSGQT) [Mutant L112A]”, the “Binding to BCL2 (in words)” value [1] is reported as “abolished”.

“L116A: BECN1 BH3D-derived peptide with Ala substitution of L116 (DGGTMENLSRRAKVTGDLFDIMSGQT) [Mutant L116A]” was tested, and the “Binding to BCL2 (in words)” value [1] was “abolished”.

With DGGTMENLSRRLKVTGDLFDIMSGQT [human BECN1 BH3D peptide (residues 105-130)] the Kd [2] was 10.4 ± 3.5 µM and the dH [2] was -17.8 ± 6.5 kJ/mol.

Work on DGGTMENLSRRLQVTGDLFDIMSGQT (peptide, UniProt Q14457 105-130, looked up) [K117Q BECN1 BH3D peptide] yielded a dH [2] of -21.4 ± 4.6 kJ/mol.

DGGTAENLSRRLKVTGDLFDIMSGQT (peptide, UniProt Q14457 105-130, looked up) [M109A BECN1 BH3D peptide] showed a dH [2] of -15.8 ± 2.9 kJ/mol.
